The list is not random: actives were taken first. Their share in the collection is about 4.3%.
sdo1 growth – sdo1-depleted yeast growth rescue; z-score at 10 µM; 140,000 compounds, 0.21% hits; S. cerevisiae sdo1-depleted JHY4D growth rescue, OD600 30 h; stronger effect = higher value; pdr5 snq2 efflux-pump mutant strain;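 active means z-score above 3 at both the 24 hr and the 30 hr optical density reads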;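 further: z-score against mean and SD of all compound wells on the same plate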
FLuc stim CS – affects firefly luciferase, flagging false hits in luciferase stimulation screens; P08659; activation factor at 10 µM; AID 1027; ATPlite luciferase biochemical, luminescence, 10 min; 0 = ATP-free wells, 1 = DMSO control; 200,000 tested, under 10 active;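 active means luciferase activation factor, scaled between plate controls, of at least 2 with compound at 10 µM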
Target sequence (P08659 whole entry, looked up): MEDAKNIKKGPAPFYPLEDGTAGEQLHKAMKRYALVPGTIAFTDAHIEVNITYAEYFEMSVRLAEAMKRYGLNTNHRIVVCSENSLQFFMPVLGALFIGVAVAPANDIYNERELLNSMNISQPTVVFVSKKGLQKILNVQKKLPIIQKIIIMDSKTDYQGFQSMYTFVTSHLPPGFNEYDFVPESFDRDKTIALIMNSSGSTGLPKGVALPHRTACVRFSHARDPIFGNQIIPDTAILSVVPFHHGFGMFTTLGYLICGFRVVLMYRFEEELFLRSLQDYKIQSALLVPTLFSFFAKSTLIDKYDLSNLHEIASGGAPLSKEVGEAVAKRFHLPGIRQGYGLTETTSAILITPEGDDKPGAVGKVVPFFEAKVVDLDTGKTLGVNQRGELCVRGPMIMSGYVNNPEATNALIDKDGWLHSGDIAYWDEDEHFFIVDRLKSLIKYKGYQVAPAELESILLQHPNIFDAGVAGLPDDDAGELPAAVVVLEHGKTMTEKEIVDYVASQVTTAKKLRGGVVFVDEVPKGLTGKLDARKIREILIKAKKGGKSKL
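Assay system – cell-free luciferase reagent · Medium – PBS-based ATP solution · Dosing – test compounds dosed from 2 mM stocks in 100% DMSO · Timing – 10 min, room temperature · Technique – light output (luminescence) · Measure – luminescence gain marking luciferase activators · Controls – No-ATP low control, compound-free enzyme-plus-ATP high control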
NF-kB neuron act – NF-kB expression increase, human neuronal cells; NF-kB reporter expression; stronger effect = higher value; 190,000 compounds, 1.6% hits; AID 1239; fold change at 12.5 µM; in the data active means fold change above about 3.3
FLuc inh counter – Photinus pyralis luciferase inhibition counter-screen | inhibition, % at 10 µM | AID 1006 | 200,000 compounds, 1.5% hits | P08659 | ATPLite firefly luciferase biochemical luminescence, 10 min;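 active means inhibition above about 50% when tested at 10 µM, limit read from the data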
STAT1 activator – STAT1 signaling activation; NIH 3T3 STAT1-luciferase reporter, IFN-gamma, luminescence; 100% = IFN-gamma alone, no compound; activation (% of control), % at 5.5 µM; 200,000 compounds, 2.6% hits;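 active means activation above the screen-wide mean activation plus 3 SD, cut at about 130% in these data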;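 further: raw ratio to IFN-gamma control signal so 100% means no change and 0% no light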
APP 5'UTR act – APP 5'UTR luciferase reporter activation. AID 1276. 190,000 compounds, 1% hits. SH-SY5Y APP 5'UTR luciferase reporter, luminescence; zero percent = DMSO vehicle wells. activation, % at 2 µM;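 active means activation above a set limit, based on mean plus 3 SD of controls, cut at about 140% in these data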
Starred values were filed as active, the others as inactive; x = not tested or not shown.

SMILES | sdo1 growth | FLuc stim CS | NF-kB neuron act | FLuc inh counter | STAT1 activator | APP 5'UTR act
Nc1ccc2c(c1)Cc1cc([N+](=O)[O-])ccc1-2 | x | 1 | 1.1 | 1 | 134* | 7
COc1ccc(OCC(=O)N/N=C(\C)c2cc3ccccc3o2)cc1 | -0.24 | 0.2 | 1.7 | 81* | 105 | -3
Cc1cc(N/N=C/c2cccc(Br)c2)nc2ccccc12 | -0.6 | 0.7 | 4.2* | 35 | 107 | 50
C=CCn1cc(C(=O)OCC)c(=O)c2ccc(F)cc21 | x | 1 | 0.9 | -3 | 97 | 10
Cc1onc(-c2c(F)cccc2Cl)c1C(=O)Nc1cccc(S(=O)(=O)NCc2ccco2)c1 | x | 1.1 | 0.6 | -10 | 90 | 22
O=C1NN(c2ccccc2)C(=O)/C1=C/c1coc2ccccc2c1=O | 0.13 | 1 | 0.76 | -4 | 146* | 47
COc1cc(/C=N/N2C(=O)c3ccccc3C2=O)ccc1O | 1.8 | 0.4 | 1.1 | 57* | 93 | 6
Cc1cnc(C(=O)Nc2ccc(N3CCOCC3)cc2)cn1 | 0.9 | 0.9 | 1.2 | 9 | 122 | 8
Fc1ccc(Nc2ccc3ccccc3n2)c(F)c1 | x | 0.3 | 11* | 70* | 58 | 200*
O=C(c1ccc(-c2ccc([N+](=O)[O-])cc2Cl)o1)N1CCOCC1 | x | 0.9 | 1.9 | 14 | 133* | 25
O=C(Nc1cnc2ccccc2c1)c1cccc(-n2cnnn2)c1 | 0.58 | 1 | 1.4 | 0 | 135* | 60
COc1ccccc1CCNC(=O)c1csc2c1CCCC2 | x | 1 | 1.5 | 2 | 111 | 3
O=C1N/C(=C\c2ccccc2)c2ccccc21 | -0.04 | 0.8 | 1.6 | 15 | 112 | 39
CNc1nc(-c2ccc3c(c2)CCN3C(=O)c2ccc(F)cc2)cs1 | x | 0.9 | 2 | 13 | 128 | 47
CCOc1cc(-c2nc(-c3ccccc3OC)no2)cc(OCC)c1OCC | -0.43 | 1.1 | 0.82 | -8 | 97 | 30
Cc1cc(C)nc(CCNC(=O)c2cc(COc3ccc(F)cc3F)on2)n1 | x | 1.1 | x | -5 | 94 | 7
Cc1ccc(NC(=O)N2CCc3ccccc32)cc1 | 1.1 | 0.1 | 8.1* | 90* | 90 | 170*
COc1ccc2cnn(-c3ccccc3C)c(=O)c2c1OC | 0.63 | 1 | 0.97 | -4 | 104 | -2
Cn1c(SCc2nnc(-c3ccccc3Br)o2)nc2sc3c(c2c1=O)CCC3 | -1.7 | 1 | 4.5* | 5 | 99 | 5
CCC(CC)C(=O)Nc1ccc(Cl)c(Cl)c1 | -0.05 | 1 | 0.81 | -4 | 102 | -8
Cc1cc2c(c(SCC#N)n1)C(=O)OC2 | x | 1.1 | 1.2 | -11 | 99 | 6
Cc1ccccc1C(=O)Nc1cccc(NC(=O)Cn2cnc3c(=O)n(C)c(=O)n(C)c32)c1 | 1.4 | 1 | 5.4* | 0 | 96 | -13
Cc1ccc(CCNC(=O)c2nnn(-c3cc(C)cc(C)c3)c2N)cc1 | -1.1 | 1 | 1.2 | -3 | 104 | -8
CC(C)n1cnc2cc(NCc3ccco3)ccc21 | -0.36 | 0.4 | 1.1 | 58* | 114 | 21
Cc1ccc(C(=O)NC(=S)Nc2ccc3c(c2)OCCO3)c(C)c1 | -0.72 | 0.9 | 2 | 8 | 108 | 38
SMILES | sdo1 growth | FLuc stim CS | NF-kB neuron act | FLuc inh counter | STAT1 activator | APP 5'UTR act
O=C(CSc1ncccn1)N/N=C/c1ccccc1[N+](=O)[O-] | x | 1 | 1.1 | -4 | 106 | 8
O=C(Nc1nc(-c2ccc(Cl)cc2Cl)cs1)C1CCCO1 (stereo unspecified) | -0.96 | 1 | 1.4 | -4 | 102 | -1
Cc1cccc(-c2noc(Cc3ccccc3)n2)c1 | -0.59 | 0.9 | 2.1 | 6 | 135* | 42
Cc1nc(NC(=O)c2cccc(-c3cc4ccccc4oc3=O)c2)ccc1Br | -2 | 1.1 | 2 | -6 | 114 | 2
CCOC(=O)N1CCN(C(=O)c2cn(C)c3ccc(S(=O)(=O)N4CCC(C)CC4)cc3c2=O)CC1 | x | 1.1 | 1.2 | -6 | 98 | -7
Cc1ccc(C)c(NC(=S)NNC(=O)c2csc3c2CCCC3)c1 | 1.1 | 1.1 | 1.2 | -5 | 92 | 1
Cc1ccc(OCCOc2ccc(Br)cc2)c([N+](=O)[O-])n1 | -1.4 | 0.9 | 2.1 | 10 | 135* | 66
Cc1cc(C(=O)N2CCCC(C(=O)c3cccc(C(F)(F)F)c3)C2)nc(C)n1 (stereo unspecified) | x | 1 | 1.2 | 0 | 89 | 9
CCOc1ccc(C(=O)Nc2cc(NC(=O)c3ccc(OCC)c(Cl)c3)cc(C(=O)O)c2)cc1Cl | x | 1 | 3.7* | -2 | 101 | 13
Cc1ccc(Cl)cc1NC(=O)N[C@@H](C)C(=O)O | 1.7 | 1.1 | 1.3 | -6 | 109 | 4
C=CCN(CC=C)CCOc1cccc(Oc2ccccc2)c1 | x | 1.1 | 1.2 | -8 | 86 | -6
COc1cc(NC(=O)COC(=O)CSc2cc(C)ccc2C)c(C)cc1[N+](=O)[O-] | -0.2 | 1 | 1 | 0 | 100 | 5
CCn1cc([N+](=O)[O-])c(C(=O)Nc2ccc3c(c2)OCCO3)n1 | 0.65 | 0.4 | 1.6 | 56* | 116 | 61
O=C1CC(c2ccccc2)CC(O)=C1C=Nc1ccc(O)cc1 (stereo unspecified) | x | 0.9 | 1.6 | 12 | 132* | -2
CCOC(=O)c1sc(/N=C/c2c(O)ccc3ccccc23)cc1C | -0.26 | 0.8 | 1.4 | 24 | 100 | -4
O=[N+]([O-])c1ccc(CSc2nc3ccccc3o2)cc1 | -1.2 | 0.8 | 5* | 24 | 132* | 177*
Cc1ccc(CN(Cc2ccccc2)C(=S)Nc2ccccc2C)o1 | x | 1.1 | 1.1 | -6 | 91 | 7
CSc1cccc(NC(=O)N2CCCC(CNS(=O)(=O)Cc3ccccc3)C2)c1 (stereo unspecified) | x | 1 | 0.84 | -3 | 94 | 4
O=c1[nH]c2ccccc2nc1/C=C(\O)c1cccs1 | x | 0.6 | 1.5 | 45 | 146* | 96
O=C(N/N=C/c1ccc2cccnc2c1)c1ccco1 | x | 0.1 | 3.5* | 88* | 99 | 166*
COc1ccc(OC)c(/C=N/N(C)c2ccccc2)c1 | -0.76 | 0.9 | 2.4 | 12 | 137* | 25
O=c1c2ccccc2nnn1CSc1nnc2ccccn12 | 0.13 | 1 | 1.7 | -2 | 146* | 78
O=C(NCC(=O)N(CC1CCCO1)C(C(=O)NC1CCCC1)c1cccnc1)c1ccco1 (stereo unspecified) | 0.38 | 1.1 | 1.1 | -9 | 104 | 11
O=C(/C=C/c1ccc([N+](=O)[O-])cc1)NCc1ccccn1 | 0.98 | 1.1 | 1.1 | -6 | 108 | -18
O=[N+]([O-])c1ccc(N=NNc2ccccc2)cc1 | x | 0.9 | 3.6* | 8 | 135* | 58
O=C(Nc1ccc2c(c1)OCO2)c1noc2c1CCCCC2 | 0.14 | 0.4 | 7.7* | 57* | 142* | 178*

High-throughput results: PubChem BioAssay, several laboratories
